Assay outcomes as filed in PubChem BioAssay.
Most compounds without a hit are left out; they make up all but 2% or so of the library.
UPR XBP1 act = adaptive UPR (XBP1) activation; CHO-XBP1 luciferase reporter, IRE1-XBP1 UPR activation, luminescence; percent of tunicamycin response, DMSO as zero; activation, % at 20 µM; 330,000 compounds, 0.33% hits; AID 463104;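 active = versus positive control, 20 µM dose yields 30% or more activation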;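 also: 100% = tunicamycin at 10 µg/mL and 0% = DMSO only wells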
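Material: IRE1-XBP1 luciferase reporter CHO line / Quantity: one thousand reporter cells per well / Buffer or medium: F12 with 10% serum / Compound: 20 µM single concentration, DMSO 1% / Times: 6 h treatment, 37 °C / Detection: Steady-Glo luciferase glow luminescence, 10 min after reagent addition / Benchmarks: tunicamycin high, DMSO low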
MC4R antag cAMP = blocks human MC4R cAMP signaling; MC4R-expressing cells, MTII-stimulated cAMP, LANCE TR-FRET; inhibition, % at 6.5 µM; 360,000 compounds, 0.48% hits; AID 540295; P32245;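 active = inhibition above its plate's cutoff, the mean of tested wells on that plate plus 3 SD, cut at about 29% in these data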;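 also: 0% = Melanotan II alone and 100% = Melanotan II plus saturating MCL0020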
Target sequence (P32245 whole entry, looked up): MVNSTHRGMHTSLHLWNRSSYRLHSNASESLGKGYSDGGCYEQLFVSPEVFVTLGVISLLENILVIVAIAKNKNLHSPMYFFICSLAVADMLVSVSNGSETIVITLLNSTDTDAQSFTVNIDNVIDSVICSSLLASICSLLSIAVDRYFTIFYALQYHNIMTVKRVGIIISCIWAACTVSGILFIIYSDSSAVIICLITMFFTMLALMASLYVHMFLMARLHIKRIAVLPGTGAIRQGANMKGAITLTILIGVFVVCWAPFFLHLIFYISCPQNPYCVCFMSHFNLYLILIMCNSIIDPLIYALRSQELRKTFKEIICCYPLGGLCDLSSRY
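Material: human MC4R-expressing U2OS cells. Probe or stimulus: Melanotan II challenge. Dosing: 6.5 µM single dose. Times: 30-min compound, 1-h challenge, 1-h detection, room temperature. Technique: TR-FRET with Eu-cAMP and labeled anti-cAMP, 671 nm. Replication: singlicate.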
A1 inh = inhibitors of the anti-apoptotic protein A1, read as caspase activation | MEF A1-2A-BIM cells, Caspase-Glo 3/7 luminescence, 3 h; percent of clofoctol response, vehicle zero | caspase activation, % (no concentration beside the values) | 330,000 compounds, 0.066% hits;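 active = over half of replicate activation scores above 10%, or exactly half above 10 with the replicate mean above 10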
CHOP UPR activ = apoptotic UPR (CHOP) activation; CHO-CHOP luciferase reporter, luminescence; percent of tunicamycin response over DMSO baseline; activation, % at 10 µM; 330,000 compounds, 0.34% hits;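 active = at 10 µM dose, activation of 40% or more, normalized to positive control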;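 also: 100% = tunicamycin at 10 µg/mL and 0% = DMSO alone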
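Test system: CHO-CHOP cells, stable luciferase reporter of PERK-eIF2a-CHOP signalling | Quantity: 500 CHO-CHOP cells per well | Buffer or medium: F12 plus 10% serum | Compound dosing: 10 µM single point, 0.5% DMSO | Schedule: 6 h compound treatment, 37 °C | Signal: Luciferase luminescence | Control set: Tunicamycin high control, DMSO low control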
MC4R ag barr = agonists of human melanocortin 4 receptor (MC4R) beta-arrestin; P32245; U2OS MC4R beta-arrestin complementation, luminescence; percent of melanotan II response, DMSO zero; activation, % at 8.9 µM; 360,000 compounds, 0.98% hits; AID 540308;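 active = activation above a per-plate cutoff, the mean activation of sample wells on that plate plus 3 SD, cut at about 8% in these data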
An asterisk follows results filed as active; · = not tested or not shown.

SMILES | UPR XBP1 act | MC4R antag cAMP | A1 inh | CHOP UPR activ | MC4R ag barr
COc1ccc(CN2CCN(CC(O)Cn3c4ccccc4c4ccccc43)CC2)cc1 (centres undefined) | 4.0 | 11.6 | 0.2 | -0.6 | 9.5*
CCC(=O)N1CCCC(C(=O)Nc2nc3ccccc3[nH]2)CC1 (centres undefined) | · | 3.6 | · | · | -1.6
Cc1ccc(C(=O)O)cc1-c1ccc(/C=C2\SC(=O)N(CC(=O)Nc3ccccc3)C2=O)o1 | 0.7 | 31.5* | 0.9 | -0.9 | 0.5
Cc1ccc(C(=O)N2CCC(N3CCC(C(=O)N4CCOCC4)CC3)CC2)cc1 | · | 1.2 | · | · | -0.8
O=[N+]([O-])/C=C/c1cn(Cc2ccc(Cl)cc2)c2ccccc12 | 0.6 | -19.3 | 9.1* | 6.8 | 2.9
COC(=O)C(C(=O)OC)C(c1ccccc1)C(C(=O)c1ccccc1)[N+](=O)[O-] (centres undefined) | 0.8 | 6.6 | -0.9 | 0.7 | -0.8
C[C@@H]1CN([C@@H](C)CO)C(=O)c2cc(NC(=O)CCC(F)(F)F)ccc2O[C@H]1CN(C)Cc1ccc(Cl)c(Cl)c1 | -2.6 | 9.5 | 1.0 | 0.2 | 7.5
O=C(NCc1ccccc1)c1cc(C2CCCN(S(=O)(=O)c3cccs3)C2)on1 (centres undefined) | · | -0.2 | · | · | -1.1
Cc1cc(OCC(O)CNC(C)c2ccccc2)ccc1C(C)C (centres undefined) | 3.6 | -0.1 | -0.1 | 0.5 | 9.2*
O=C(NC1CCCCC1)C(c1ccc(F)cc1)N(Cc1ccccc1)C(=O)CN1C(=O)c2ccccc2S1(=O)=O (centres undefined) | 23.1 | 14.6 | -0.8 | 5.8 | 4.0
Cc1ccc(S(=O)(=O)NN(Cc2ccccc2)Cc2ccccc2)cc1 | · | -0.1 | · | · | 8.8*
O=C(COC(=O)COc1cccc(C(F)(F)F)c1)NC1CCS(=O)(=O)C1 (centres undefined) | -1.7 | 5.0 | -1.2 | -0.2 | -1.2
O=C(/C=C/c1ccncc1)c1ccc2c(c1)OCCO2 | -3.5 | 24.6 | 0.1 | 5.3 | -0.3
CNc1cncc(-c2ccc(CN3CCOCC3)cc2)n1 | · | -0.8 | · | · | 0.8
CCCc1nc(SCC(=O)NC2CCCC2)c2ccccc2n1 | -3.5 | 8.1 | 1.9 | 0.4 | -1.8
CCC(C)c1ccccc1NC(=O)CN(C)CCOc1ccc(Cl)cc1 (centres undefined) | 0.6 | 18.0 | -0.2 | -1.2 | 8.6*
Cc1ccc(-n2[nH]c(C)c(C=Nc3ccc4[nH]c(=O)[nH]c4c3)c2=O)cc1C | -1.0 | 6.8 | -4.2 | 1.9 | 16.4*
COCCNC(=O)C1(C)CCCN(C(=O)c2cccc(Cl)c2)C1 (centres undefined) | · | 3.1 | · | · | -0.3
CCOC(=O)CSc1nc2nc(Cl)c(Cl)nc2[nH]1 | · | 3.3 | · | · | -1.3
NC(Cc1ccccc1)c1csc(Nc2ccc(C(=O)c3ccccc3)cc2)n1 (centres undefined) | · | 13.9 | · | · | 2.6
COC(=O)CCC(C)C1CCC2C3CCC4CC(O)CCC4(C)C3CC(O)C12C (centres undefined) | · | 22.8 | · | · | 9.6*
CCn1c(=S)sc2c(=O)n(CC(=O)Nc3ccc(Cl)cc3)c(C)nc21 | -4.1 | 25.3 | 0.0 | 0.9 | 8.6*
COc1cc2ccccc2cc1C(=O)N/N=C/c1cccs1 | · | -16.5 | · | · | -0.5
O=C(CSc1nnc(SCc2ccc(Cl)cc2)s1)N/N=C/c1ccc(Cl)cc1Cl | 70.1* | 1.4 | -1.2 | 3.4 | -1.8
FC(F)(F)C1=NNC(c2ccc3ccccc3c2)=NN1 | · | -0.9 | · | · | -0.3
SMILES | UPR XBP1 act | MC4R antag cAMP | A1 inh | CHOP UPR activ | MC4R ag barr
COc1ccc(CCNC(=O)c2sc3cc(C)ccc3c2Cl)cc1 | 1.8 | 2.2 | -0.5 | -3.2 | 9.4*
Cn1c(-c2ccccc2)c(C(=O)CCl)c2ccccc21 | · | 3.1 | · | · | 12.5*
O=C(CSc1ccc(-c2ccc3c(c2)OCO3)nn1)Nc1nccs1 | 2.5 | 2.5 | -0.7 | 2.9 | 9.5*
CCOC(=O)c1c(C)oc2c(F)c(F)c(F)c(F)c2c1=O | -4.7 | 32.6* | 0.3 | 2.5 | 0.0
COc1cc(NC(=O)c2ccc(Cl)cc2Cl)ccc1-c1cc2ccccc2oc1=O | 40.0* | 10.6 | 4.1 | 10.8 | 5.2
O=C(NCc1ccc(Cl)cc1)c1ccc(S(=O)(=O)N2CCCCC2)cc1 | -2.3 | -1.9 | -0.1 | -1.5 | 9.4*
COC(=O)c1cc(NC(=O)c2ccc(-c3ccccc3)cc2)ccc1Cl | 0.0 | 1.7 | -4.0 | 1.4 | 9.3*
FC(F)Oc1ccccc1/C=N/Nc1nc2ccccc2o1 | -0.5 | -0.4 | 0.5 | 9.8 | 7.4
CCCCN(C)CC(O)Cn1cc(/C=C/C(=O)c2ccc(C)cc2)c2ccccc21 (centres undefined) | 20.8 | -2.5 | -0.3 | 1.0 | 13.1*
O=C(Nc1ccc(Br)cn1)c1ccc(COc2c(F)c(F)cc(F)c2F)o1 | -1.2 | 4.2 | 0.3 | 0.2 | 8.4*
O=C(COc1ccc(S(=O)(=O)N2CCOCC2)cc1)NCCc1ccc(Cl)cc1 | · | 2.1 | · | · | -1.6
CC(C)Oc1ccc(CNC(=O)CC(c2ccccc2)c2cc(Cl)ccc2O)cc1 (centres undefined) | -1.4 | 9.8 | 0.4 | 0.3 | 9.3*
Cc1cccc(Cn2cc(SCC(=O)Nc3nccs3)c3ccccc32)c1 | 5.5 | -5.9 | 0.3 | 8.4 | 8.7*
Cc1ccc(-n2c(C3CC3c3ccc(Cl)cc3)n[nH]c2=S)cc1 (centres undefined) | -2.5 | 17.4 | -0.7 | -0.9 | 7.7
C#CCOCCOCCOCCNc1nc(N2CCN(C(=O)CCCCCCCCCCNC(=O)[C@H](CCCCN)n3cc(C)nn3)CC2)nc(N2CCN(C(=O)CCCCCCCCCCNC(=O)[C@@H]([C@H](C)CC)n3cc(CCCCCN)nn3)CC2)n1 | 8.9 | 52.4* | 1.6 | -1.5 | -1.0
COc1ccc(C2CC(c3cccs3)=NN2C(=O)CCCC(=O)O)cc1OC (centres undefined) | · | 1.9 | · | · | -1.2
COc1cccc(-c2csc(N3CCN(CC(=O)NNC(=O)c4ccc(Cl)cc4)CC3)n2)c1 | 0.8 | 0.4 | 0.3 | 4.6 | 8.8*
CC(C)Oc1ccc2c(c1)OC(c1ccccc1)(C(F)(F)F)NC2=O (centres undefined) | 0.2 | 2.7 | 0.6 | 0.8 | 8.5*
CC1(C(=O)NS(=O)(=O)c2ccc(Br)cc2)CCN1C(=O)Cc1ccsc1 (centres undefined) | · | 7.7 | · | · | -0.9
CCn1c(=O)cc(C(=O)OC)sc1=Nc1ccc(F)c(F)c1 | 5.9 | 6.9 | -0.6 | 8.0 | 2.1
c1ccc(-c2sc3ccccc3c2-c2ccc(OCCN3CCOCC3)cc2)cc1 | -3.6 | 4.8 | 3.4 | -1.6 | -0.5
